From PubChem BioAssay
Rows were chosen to be rich in hits. Some 3.9% of all compounds tested hit in one or more screens of this group.
HIF activator: HIF pathway transcriptional activators, primary screen, cell-based, U2OS HRE-luciferase, luminescence; actives 0.32% (n = 300,000); U2OS HRE-luciferase reporter; normalized: DMSO 0%, desferrioxamine 100%; activation, % at 7.5 µM (by protocol);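 active = mean activation of at least 10% of the iron chelator positive control signal, with at least half of replicates also reaching 10%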
ABCB6 inh 2: ABCB6 transporter inhibitors, primary screen, K562-ABCB6 cells, flow cytometry, MLPCN library | fluorescence ratio to DMSO, % at 10 µM | K562-ABCB6 porphyrin accumulation, 1 h; active compounds read low | actives 0.19% (n = 360,000) | AID 602162, 2011 | ATP-binding cassette sub-family B member 6 (Homo sapiens), Q9NP58;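 active = fluorescence ratio to DMSO below 75%, the collection mean minus 3 SD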;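 also: signal is porphyrin accumulated inside mitochondria; 100% equals median channel fluorescence of DMSO control wells; lower ratio means ABCB6 inhibition with less porphyrin fluorescence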
AHR activator: AHR activators, primary screen, cell-based, luminescence, luciferase reporter, human; AHR-responsive luciferase reporter cells; Aryl hydrocarbon receptor (Homo sapiens), P35869; actives 2.5% (n = 320,000); activation, % at 5 µM; in the data active = activation above about 47%;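 also: 0% = vehicle wells and 100% = reference agonist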
SR-BI DiI inh: inhibitors of SR-BI mediated HDL lipid uptake, primary screen, ldlA[mSR-BI] cells, fluorescence, single point | inhibition, % at 12.5 µM | ldlA[mSR-BI] CHO cells, DiI-HDL uptake fluorescence, 3 h | Scavenger receptor class B member 1 (Mus musculus), Q61009 | actives 0.96% (n = 320,000);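 active = mean replicate inhibition of at least 70% and a set share of replicates each scoring 70 or more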;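 also: 0% = median of neutral control wells and 100% = median of positive control wells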
GAA850 FXN act: FXN promoter activators, primary screen, cell-based, luciferase luminescence, HEK293 lucGAA850 | HEK293 lucGAA850 FXN promoter luciferase reporter, 24 h; percent of 10 µM SAHA response | activation, % at 6 µM | actives 0.56% (n = 360,000) | AID 540364, 2011;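 active = activation above the average of all compounds screened plus 3 SD, cutoff fixed separately per campaign, cut at about 7.5% in these data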;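 also: 0% = DMSO wells and 100% = 10 µM SAHA wells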
SR-BI DiI-HDL act: activators of SR-BI mediated DiI-HDL uptake, primary screen, ldlA[mSR-BI] CHO cells, DiI fluorescence; 3 h; 100 = double the neutral-control signal; actives 0.096% (n = 320,000); AID 504775, 2011; activation, % at 12.5 µM;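 active = mean replicate activation of at least 60% and every replicate at or above 60%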;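 also: 0% = median plate neutral-control signal and 100% = twice that signal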
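Material – SR-BI-overexpressing, LDLR-lacking CHO cells · Medium – BSA-supplemented, HEPES-buffered Ham's F12, pH 7.4 · Doses – single concentration · Times – compound with DiI-HDL co-incubation, 3 h at 37 °C · Measured by – bottom-read fluorescence, 550/595 nm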
AHR act cf: AHR activators, confirmation, cell-based, luminescence, luciferase reporter, human; shares compounds with AHR activator; human cells, AHR-responsive luciferase reporter; activation, % at 9 µM; actives 87% (n = 2,300); AID 2845, 2010; in the data active = activation above about 49%;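 also: HepG2 hepatoma cells carrying a DRE-driven firefly luciferase reporter; 0% = vehicle wells and 100% = reference agonist wells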
PXR act counter: human PXR activators, counter-screen for AHR activator project, cell-based, luciferase luminescence; activation, % at 11.6 µM; actives 88% (n = 2,300); AID 434939, 2010; cell-based PXR reporter; shares compounds with AHR activator; in the data active = activation above about 11%;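 also: human hepatoma DPX-2 cells expressing full-length human PXR; 0% = DMSO and 100% = reference agonist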
Starred values were filed as active, the others as inactive; ? = inconclusive; . = not tested or not shown.

SMILES	HIF activator	ABCB6 inh 2	AHR activator	SR-BI DiI inh	GAA850 FXN act	SR-BI DiI-HDL act	AHR act cf	PXR act counter
Cn1c(=O)c([N+](=O)[O-])c(NCc2ccc3c(c2)OCO3)c2ccccc21	0.1	97.0	88.8*	-2.9	1.7	2.9	98.6*	86.5*
N=c1c2c(-c3ccccc3)c(-c3ccccc3)n(Cc3ccco3)c2ncn1CCN1CCOCC1	-0.1	93.0	-2.0	-6.4	-9.7	6.4	.	.
CCOC1(NC(=O)c2ccccc2)C(C)=CC(=O)C=C1C	-0.8	95.0	0.7	-15.9	1.2	15.9	.	.
CCCc1nn(C)c(C(=O)Nc2cccc3ccccc23)c1Cl	1.9	96.0	92.9*	12.0	1.3	-12.0	73.5*	.
O=C(Nc1ccccc1C(=O)Nc1ccccc1)c1ccccc1F	-0.2	78.0	82.5*	26.6	1.0	-26.6	64.9*	41.1*
CCOc1ccc(/C=N/N2C(=O)C(CC(=O)Nc3ccc(F)cc3F)SC2=NC)cc1OC (centres undefined)	0.0	100.0	14.4	17.0	1.5	-17.0	.	.
CCOC(=O)c1c(NC(C)=O)sc(/C(C)=N/Nc2ccc(C(=O)O)cc2)c1C	0.8	99.0	0.1	0.2	1.4	-0.2	.	.
COc1ccc(C)cc1NC(=O)NNC(=O)c1ccoc1C	0.0	102.0	10.4	-0.1	0.2	0.1	.	.
O=C(/C=C\c1ccccc1)Nc1nccs1	-2.6	92.0	111.1*	-14.9	-1.3	14.9	72.9*	20.7*
COc1cc(/C=N/NC(=O)c2cccc(NC(=O)c3ccccc3)c2)ccc1O	-0.7	106.0	99.5*	32.8	-1.7	-32.8	88.3*	.
CCOC(=O)N1CCC(NC(=O)c2cccn3c(=O)c4cc(Br)ccc4nc23)CC1	-0.5	101.0	90.3*	-5.3	1.6	5.3	111.0*	18.1*
O=C(OCCN(C1=NS(=O)(=O)c2ccccc21)c1ccccc1Cl)c1ccc(Cl)cc1	-0.3	98.0	0.0	20.5	-0.2	-20.5	.	.
COc1ccc(NC(=O)CCc2nc(-c3ccc(C)cc3)no2)cc1Cl	1.1	95.0	15.2	-8.5	2.0	8.5	.	.
CC(=O)Nc1ccc(NC(=O)c2ccc3c(c2)CCN3S(C)(=O)=O)cc1	3.2	92.0	-0.1	12.1	2.3	-12.1	.	.
CCOc1ccc(-c2cc(C)n3nc(C(N)=O)cc3n2)cc1	0.6	107.0	79.2*	-32.0	-4.0	32.0	67.7*	.
Cc1ccc(Nc2nc(-c3ccc(C)cc3)c(CC(=O)O)s2)cc1	2.1	?	85.1*	-16.9	2.9	16.9	8.8	8.0
Cc1ccc(C(=O)OCC(=O)Nc2ccc(C)c(S(=O)(=O)N3CCCCC3)c2)c(O)c1	.	78.0	.	.	-0.1	.	.	.
COc1ccc(NC(=O)c2cc3c([nH]c4ccccc43)c(C)n2)cc1	0.0	105.0	85.3*	16.0	1.6	-16.0	88.4*	14.8*
CC(=O)N1N=C2/C(=C/c3ccccc3)CCCC2C1c1ccccc1 (centres undefined)	-0.1	98.0	100.5*	25.0	1.4	-25.0	86.9*	100.6*
Cc1ccc(S(=O)(=O)c2nc(-c3ccco3)oc2N2CCC(C)CC2)cc1	-0.3	93.0	-1.1	-2.7	3.6	2.7	.	.
COc1ccc(CN2CCN(C(=O)CC(C)C)CC2)c2ccccc12	-15.4	103.0	7.7	9.9	-0.4	-9.9	.	.
O=C(NNC(=O)c1ccccc1-n1cccc1)c1ccccc1	0.4	103.0	80.6*	-12.6	1.7	12.6	93.1*	12.2*
CC12CCC(=O)N1C(C(=O)Nc1cccc(S(=O)(=O)N3CCCCCC3)c1)CS2 (centres undefined)	-44.6	97.0	4.5	45.1	2.1	-45.1	.	.
Cc1nc2cc(-c3ccc(Cl)cc3)nn2c(NCCN(C)C)c1C	1.9	101.0	113.5*	16.4	5.3	-16.4	101.9*	14.5*
Oc1[nH]c2ccc(Br)cc2c1N=NC(=S)NCC1CCCO1 (centres undefined)	2.3	95.0	104.4*	14.9	-1.6	-14.9	72.3*	23.4*
SMILES	HIF activator	ABCB6 inh 2	AHR activator	SR-BI DiI inh	GAA850 FXN act	SR-BI DiI-HDL act	AHR act cf	PXR act counter
COC(=O)c1c(C)c2c(C)cc3ccccn3c-2c1C(=O)OC	-0.2	107.0	10.2	0.8	2.0	-0.8	.	.
C/C(=N\N=C(N)N)c1cc(Cl)ccc1Cl	-0.2	92.0	1.4	-39.3	-2.7	39.3	.	.
CSc1ccc(CCNC(=O)c2nn(C)c3c2CS(=O)(=O)c2ccccc2-3)cc1	-0.7	100.0	-0.7	52.3	-0.2	-52.3	.	.
COc1ccc(NC(=O)Nc2ccc(F)cc2)c(C)c1	-0.4	101.0	111.0*	-8.5	-0.3	8.5	11.1	25.4*
O=C(Cc1n[nH]c(=O)c2ccccc12)Nc1cc(C(F)(F)F)ccc1-n1cncn1	.	101.0	.	-9.8	0.6	9.8	.	.
CN1CCN(C(=O)c2cc3cc(F)ccc3[nH]2)CC1	1.0	98.0	.	14.2	0.1	-14.2	.	.
CCC1(c2ccc(F)cc2)NC(=O)N(CC(=O)N2CCc3ccccc3C2)C1=O (centres undefined)	-2.8	105.0	7.4	9.0	0.8	-9.0	.	.
Cc1ccc2c(c1)COc1c3ccc(C(=O)N4CCCCC4)cc3nn1-2	-0.2	98.0	-6.3	41.3	6.0	-41.3	.	.
O=C(NCc1ccccc1)c1ccccc1	.	94.0	.	-7.5	2.8	7.5	.	.
CCn1c(C)c(C(C)=O)c(N2CCN(c3ccc(OC)cc3)CC2)nc1=S	0.1	114.0	86.1*	-21.1	0.1	21.1	38.4	26.2*
C/C(=N\NC(=O)c1cccc(S(=O)(=O)N2CCCC2)c1)c1ccco1	0.1	97.0	1.1	-22.8	0.6	22.8	.	.
COc1ccc(-c2noc3c2-c2nc(-c4ccc(Cl)cc4)sc2CC3)cc1	0.2	101.0	5.0	67.8	-1.7	-67.8	.	.
CSc1sc(C(=O)NN)c2c1C(O)CCC2 (centres undefined)	0.2	98.0	80.1*	9.1	-4.5	-9.1	10.8	3.9
Cc1cccc(NC(=O)C2CCCC2)c1	-0.2	95.0	9.2	-24.6	0.8	24.6	.	.
